Results published in ChEMBL document CHEMBL1157367, “Systematic comparison of the population pharmacokinetics and pharmacodynamics of piperacillin in cystic fibrosis patients and healthy volunteers” (Antimicrob Agents Chemother, 2007).

Legend:
Format in all cases: ADME, organism-based
[1] = Volume of distribution at steady state in cystic fibrosis patient at 4 g, iv; conditions: human, in vivo, read-out: Vdss
Outline: (§1)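 Single 5-min IV infusion of 4 g piperacillin. Forearm-vein blood drawn from the arm opposite the infusion line pre-dose, at end of infusion, and 5 min to 24 h afterwards. Plasma iced, frozen at –70°C, acetonitrile-deproteinized with mezlocillin internal standard. Reversed-phase HPLC, UV 220 nm, linear 0.200–150 mg/liter. Unscaled parameters by noncompartmental analysis.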

[2] = Clearance in cystic fibrosis patient with lean body mass of 53 kg at 4 g, iv; conditions: human, in vivo
Outline: (§2)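 4 g piperacillin as a single 5-min IV infusion. Serial plasma sampled to 24 h and assayed by reversed-phase HPLC-UV (220 nm, mezlocillin internal standard, LOQ 0.200 mg/liter). Population PK model fitted in NONMEM with body size described by lean body mass and a CF-specific scale factor. Combined additive plus proportional residual error.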

[3] = Total clearance in cystic fibrosis patient at 4 g, iv; conditions: human, in vivo; outline: as §1
[4] = Terminal half life in cystic fibrosis patient at 4 g, iv; conditions: human, in vivo; outline: as §1
Homo sapiens = assay: Peripheral volume of distribution in cystic fibrosis patient with lean body mass of 53 kg at 4 g, iv; conditions: in vivo; outline: as §2
[5] = Volume of distribution at steady state in healthy human with lean body mass of 53 kg at 4 g, iv; conditions: in vivo, read-out: Vdss; outline: as §2
[6] = Total clearance in healthy human at 4 g, iv; conditions: in vivo; outline: as §1
[7] = Peak drug level in healthy human at 4 g, iv; conditions: in vivo, read-out: Drug uptake; outline: as §1
[8] = Volume of distribution at steady state in cystic fibrosis patient with lean body mass of 53 kg at 4 g, iv; conditions: human, in vivo, read-out: Vdss; outline: as §2
[9] = Terminal half life in healthy human at 4 g, iv; conditions: in vivo; outline: as §1
[10] = Volume of distribution at steady state in healthy human at 4 g, iv; conditions: in vivo, read-out: Vdss; outline: as §1
[11] = Clearance in healthy human with lean body mass of 53 kg at 4 g, iv; conditions: in vivo; outline: as §2
[12] = Mean residence time in cystic fibrosis patient at 4 g, iv; conditions: human, in vivo; outline: as §1
[13] = Peak drug level in cystic fibrosis patient at 4 g, iv; conditions: human, in vivo, read-out: Drug uptake; outline: as §1
[14] = Mean residence time in healthy human at 4 g, iv; conditions: in vivo; outline: as §1

A Vd [1] of 8.13 L, a clearance [2] of 188 mL/min and a clearance [3] of 146 mL/min were found for `CCN1CCN(C(=O)N[C@@H](C(=O)N[C@@H]2C(=O)N3[C@@H]2SC(C)(C)[C@@H]3C(=O)O)c2ccccc2)C(=O)C1=O` [PIPERACILLIN] in this work. The half-life [4] was 41.4 min, the Vp/F (Homo sapiens) was 3.12 L and the Vd [5] was 10.4 L. It also gave a clearance [6] of 195 mL/min, a Cmax [7] of 446 µg/mL and a Vd [8] of 9.61 L. The half-life [9] was 63 min, the Vd [10] was 11.8 L and the clearance [11] was 188 mL/min. For the same compound, the MRT [12] was 51 min, the Cmax [13] was 767 µg/mL and the MRT [14] was 61.2 min.
